Tests used:
[1] = molecular target: T1, D(3) dopamine receptor (Homo sapiens, UniProt P35462); assay: Displacement of [125I]IABN from human dopamine D3 receptor expressed in HEK293 cells; type: cell-based
[2] = molecular target: T2, D(4) dopamine receptor (Homo sapiens, UniProt P21917); assay: Displacement of [125I]IABN from human dopamine D4 receptor expressed in HEK293 cells; type: cell-based
T2 sequence (P21917 whole entry): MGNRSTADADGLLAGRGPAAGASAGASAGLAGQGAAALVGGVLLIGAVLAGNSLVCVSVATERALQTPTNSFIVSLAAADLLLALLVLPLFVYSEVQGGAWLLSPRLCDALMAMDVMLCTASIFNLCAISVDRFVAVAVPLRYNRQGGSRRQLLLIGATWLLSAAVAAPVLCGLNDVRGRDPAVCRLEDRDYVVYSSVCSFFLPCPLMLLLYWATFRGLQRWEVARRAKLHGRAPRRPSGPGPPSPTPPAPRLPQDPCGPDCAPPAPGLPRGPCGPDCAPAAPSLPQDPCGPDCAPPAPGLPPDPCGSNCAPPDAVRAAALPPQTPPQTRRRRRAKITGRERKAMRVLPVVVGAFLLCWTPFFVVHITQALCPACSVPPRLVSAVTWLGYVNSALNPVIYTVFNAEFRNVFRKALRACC
Outline: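 Competition binding on HEK 293 cells transfected with human D2L or D4 dopamine receptors; radioligand [125I]IABN displaced by test ligand; Ki values derived.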

[3] = molecular target: T3, D(2) dopamine receptor (Homo sapiens, UniProt P14416); assay: Displacement of [125I]IABN from human dopamine D2L receptor expressed in HEK293 cells; type: cell-based
[4] = species: Homo sapiens; assay: Selectivity for human dopamine D2L receptor over human dopamine D3 receptor
[5] = species: Homo sapiens; assay: Selectivity for human dopamine D2L receptor over human dopamine D4 receptor
[6] = molecular target: T3, D(2) dopamine receptor; assay: Antagonist activity at human dopamine D2 receptor expressed in CHO cells assessed as inhibition of quinpirole stimulated mitogenesis; type: functional, cell-based
Outline: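 Functional mitogenesis assay in CHO cells transfected with human D2 receptor; antagonism measured as inhibition of quinpirole-stimulated mitogenesis (agonism tested as stimulation); EC50 reported; run via NIDA CTDP contract protocol.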

[7] = molecular target: T1, D(3) dopamine receptor; assay: Antagonist activity at human dopamine D3 receptor expressed in CHO cells assessed as inhibition of quinpirole stimulated mitogenesis; type: functional, cell-based

T3 sequence (P14416 whole entry): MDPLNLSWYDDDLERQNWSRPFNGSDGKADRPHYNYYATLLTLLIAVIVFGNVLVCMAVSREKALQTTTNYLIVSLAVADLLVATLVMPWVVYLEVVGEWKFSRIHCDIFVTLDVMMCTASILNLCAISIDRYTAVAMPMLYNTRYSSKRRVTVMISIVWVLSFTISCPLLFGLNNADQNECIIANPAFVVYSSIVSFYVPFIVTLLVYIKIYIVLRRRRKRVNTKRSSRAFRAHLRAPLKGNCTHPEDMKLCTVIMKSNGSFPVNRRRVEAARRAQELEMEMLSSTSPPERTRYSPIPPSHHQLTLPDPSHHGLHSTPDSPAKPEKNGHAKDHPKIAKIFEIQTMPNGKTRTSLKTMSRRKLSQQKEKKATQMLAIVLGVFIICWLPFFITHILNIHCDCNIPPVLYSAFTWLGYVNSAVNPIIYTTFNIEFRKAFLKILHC
T1 sequence (P35462 whole entry): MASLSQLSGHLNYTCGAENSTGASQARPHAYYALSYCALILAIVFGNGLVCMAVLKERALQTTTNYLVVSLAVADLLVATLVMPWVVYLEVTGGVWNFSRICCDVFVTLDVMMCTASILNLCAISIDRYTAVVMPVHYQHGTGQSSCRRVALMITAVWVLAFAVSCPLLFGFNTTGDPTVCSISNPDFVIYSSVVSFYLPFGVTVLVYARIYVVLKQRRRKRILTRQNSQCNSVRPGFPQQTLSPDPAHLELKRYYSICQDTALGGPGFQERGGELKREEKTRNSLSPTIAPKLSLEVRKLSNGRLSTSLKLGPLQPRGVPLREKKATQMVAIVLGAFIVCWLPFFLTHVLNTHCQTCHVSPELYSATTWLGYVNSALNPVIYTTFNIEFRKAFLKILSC

Structure (SMILES) | Ki [1] [nM] | Ki [2] [nM] | Ki [3] [nM] | Ratio Ki [4] | Ratio Ki [5] | EC50 [6] [nM] | EC50 [7] [nM]
OC1(Cc2ccc(Cl)cc2)CCN(Cc2c[nH]c3ccccc23)CC1 | 5480 | 3930 | 2890 | 2 | 1 |  | 
OC1(c2ccc(Cl)cc2)CCN(Cc2n[nH]c3ccccc23)CC1 | 440 | 2150 | 548 | 1 | 4 |  | 
OC1(c2ccccc2Cl)CCN(Cc2c[nH]c3ccccc23)CC1 | 1860 | 2820 | 382 | 5 | 7 | 586 | 
OC1(c2cccc(Cl)c2)CCN(Cc2c[nH]c3ccccc23)CC1 | 450 | 3540 | 129 | 3 | 27 | 83.4 | 
FC1(c2ccc(Cl)cc2)CCN(Cc2c[nH]c3ccccc23)CC1 | 211 | 365 | 120 | 2 | 3 |  | 
CSc1ccc(C2(O)CCN(Cc3c[nH]c4ccccc34)CC2)cc1 | 638 | 319 | 23.9 | 27 | 13 |  | 
OC1(c2cccc(C(F)(F)F)c2)CCN(Cc2c[nH]c3ccccc23)CC1 | 570 | 3750 | 106 | 5 | 35 | 69.1 | 
CCOC(=O)C1(c2ccc(Cl)cc2)CCN(Cc2c[nH]c3ccccc23)CC1 | 724 | 3520 | 58.8 | 12 | 60 |  | 
COc1ccc2[nH]cc(CN3CCC(O)(c4ccc(SC)cc4)CC3)c2c1 | 580 | 567 | 5.5 | 105 | 103 |  | 
OCC1(c2ccc(Cl)cc2)CCN(Cc2c[nH]c3ccccc23)CC1 | 106 | 1940 | 2370 | 0.04 | 1 |  | 
OC1(c2ccc(-c3ccccc3)cc2)CCN(Cc2c[nH]c3ccccc23)CC1 | 467 | 129 | 98.4 | 5 | 1 |  | 
OC1(c2ccc(Cl)cc2)CCN(Cc2coc3ccccc23)CC1 | 53 | 404 | 21 | 3 | 19 |  | 
Oc1ccc(C2(O)CCN(Cc3c[nH]c4ccccc34)CC2)cc1 | 16800 | 1360 | 5360 | 3 | 0.3 |  | 
CC(=O)NCC1(c2ccc(Cl)cc2)CCN(Cc2c[nH]c3ccccc23)CC1 | 12500 | 4450 | 2000 | 6 | 2 |  | 
OC1(c2ccc(Cl)cc2)CCN(Cc2c[nH]c3ccccc23)CC1 | 163 | 1520 |  |  |  |  | 90.4
N#CC1(c2ccc(Cl)cc2)CCN(Cc2c[nH]c3ccccc23)CC1 | 684 | 2270 | 199 | 3 | 11 | 225 | 
OC1(c2ccc(F)cc2)CCN(Cc2c[nH]c3ccccc23)CC1 | 490 | 6090 | 127 | 4 | 48 |  | 

Structure (SMILES) | Ki [1] [nM] | Ki [2] [nM] | Ki [3] [nM] | Ratio Ki [4] | Ratio Ki [5] | EC50 [6] [nM] | EC50 [7] [nM]
OC1(c2ccc(Cl)cc2)CCN(Cc2cc3ccccc3[nH]2)CC1 |  | > 20000 | > 10000 |  |  |  | 
OC1(c2ccc(Cl)c(Cl)c2)CCN(Cc2n[nH]c3ccccc23)CC1 | 156 | 677 | 438 | 0.4 | 2 |  | 
CC1(c2ccc(Cl)cc2)CCN(Cc2c[nH]c3ccccc23)CC1 | 2100 | 2750 | 992 | 2 | 3 | 314 | 347
COC1(c2ccc(Cl)cc2)CCN(Cc2c[nH]c3ccccc23)CC1 | 262 | 34.1 | 68.1 | 4 |  | 34.7 | 248
NC1(c2ccc(Cl)cc2)CCN(Cc2c[nH]c3ccccc23)CC1 | 382 | 2290 | 184 | 2 | 12 |  | 
NCC1(c2ccc(Cl)cc2)CCN(Cc2c[nH]c3ccccc23)CC1 | > 5000 | > 20000 | > 10000 |  |  |  | 
COc1ccc(C2(O)CCN(Cc3c[nH]c4ccccc34)CC2)cc1 | 2130 | 679 | 177 | 12 | 4 |  | 
CC(=O)NC1(c2ccc(Cl)cc2)CCN(Cc2c[nH]c3ccccc23)CC1 | 193 | 348 | 83.1 | 2 | 4 | 24.8 | 
OC1(c2ccc(Cl)c(Cl)c2)CCN(Cc2coc3ccccc23)CC1 | 28 | 167 | 21 | 1 | 8 |  | 
Cn1cc(CN2CCC(O)(c3ccc(Cl)cc3)CC2)c2ccccc21 | 238 | 5140 | 29.6 | 8 | 174 | 20 | 98.6
OC1(c2ccc(Cl)cc2)CCCN(Cc2c[nH]c3ccccc23)CC1 (stereo unspecified) | 2100 | 3870 | 201 | 10 | 19 | 260 | 
CSc1ccc(C2(O)CCN(Cc3coc4ccccc34)CC2)cc1 | 139 | 153 | 54 | 3 | 3 |  | 
CCCCCCOc1ccc(C2(O)CCN(Cc3c[nH]c4ccccc34)CC2)cc1 | 1950 | 1490 | 159 | 12 | 9 | 216 | 
C=CCOC1(c2ccc(Cl)cc2)CCN(Cc2c[nH]c3ccccc23)CC1 | 718 | 1190 | 165 | 4 | 7 |  | 
OC1(c2ccc(Cl)cc2)CCCN(Cc2c[nH]c3ccccc23)C1 (stereo unspecified) | 4270 | 2440 | 4270 | 1 | 1 |  | 
COC(=O)C1(c2ccc(Cl)cc2)CCN(Cc2c[nH]c3ccccc23)CC1 | 544 | 3930 | 60 | 9 | 66 | 76.7 | 

Reference: ChEMBL document CHEMBL1138415, “Analogues of the dopamine D2 receptor antagonist L741,626: Binding, function, and SAR” (Bioorg Med Chem Lett, 2007)
